# Sampled rows, rich in hits. Any-hit rate of the full collection: about 2.6%.
# E-selectin induc – E-selectin induction on HUVECs | activation, % at 7.58 µM | actives 0.37% (n = 260,000) | HUVEC E-selectin immunofluorescence imaging; normalized: neutral wells 0, TNF-alpha wells 100 | P16581 | AID 686992;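 active = mean E-selectin-positive cell signal at least 10% of the positive control, reached in at least 60% of replicates, without over 20% cell loss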
#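 Test system: HUVEC; input: 3,000 HUVEC/well; measured by: immunofluorescence imaging; read-out: % PE-positive cells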
# RAD52 inh – inhibitors of human RAD52 DNA annealing | P43351 | recombinant RAD52 DNA annealing, FRET fluorescence | inhibition, % at 18.7 µM | AID 651710 | actives 0.46% (n = 360,000);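 active = every replicate showing at least 50% inhibition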
# GSIS activator – primary screen for activators of insulin secretion dependent on glucose, INS-1E cells, GLuc reporter luminescence; AID 743287; INS-1E GLuc reporter insulin secretion, 2-3 h; actives 0.61% (n = 370,000); activation, % at 16.6 µM;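 active = lowest replicate activation of at least 40%, so every replicate reaches that level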;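 also: 0% = median of neutral control wells and 100% = median of IBMX positive control wells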
# Ecoli rRNA inh – inhibits bacterial ribosomal RNA function over humanized ribosomes; GFP signal change (wild-type ribosome), % (test concentration not listed); E. coli WT GFP vs humanized-ribosome RFP mutants, fluorescence, 24 h; active compounds read low; DMSO median 0, no signal -100; actives 1.6% (n = 350,000);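 active = significant combined selectivity score with lowered wild-type GFP, culture density cut under 30%, mutant RFP and density less affected; inactive = any of these conditions unmet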
# AF4-AF9 inh – inhibitors of human MLL-AF4/AF9 interaction | P42568 | AlphaScreen, biotin-AF4 peptide binding to FLAG-AF9 | inhibition, % at 10 µM | actives 0.47% (n = 350,000) | AID 651704;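 active = every replicate reaching a set inhibition limit, whatever the replicate mean, cut at about 25% in these data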;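 also: 0% = plate neutral control median and 100% = total signal loss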
# RAD54 branch – inhibitors of human RAD54 branch migration | inhibition, % at 10.4 µM | actives 0.14% (n = 360,000) | RAD54 Holliday junction branch migration, FAM/BHQ fluorescence;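 active = mean normalized replicate activity at least 40 and at least half of replicates scoring 40 or more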;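 also: 0% = median of neutral control wells and 100% = median of positive control wells; inhibitors cause a drop in the FAM fluorescence signal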
# Target sequence (Q92698 whole entry, looked up): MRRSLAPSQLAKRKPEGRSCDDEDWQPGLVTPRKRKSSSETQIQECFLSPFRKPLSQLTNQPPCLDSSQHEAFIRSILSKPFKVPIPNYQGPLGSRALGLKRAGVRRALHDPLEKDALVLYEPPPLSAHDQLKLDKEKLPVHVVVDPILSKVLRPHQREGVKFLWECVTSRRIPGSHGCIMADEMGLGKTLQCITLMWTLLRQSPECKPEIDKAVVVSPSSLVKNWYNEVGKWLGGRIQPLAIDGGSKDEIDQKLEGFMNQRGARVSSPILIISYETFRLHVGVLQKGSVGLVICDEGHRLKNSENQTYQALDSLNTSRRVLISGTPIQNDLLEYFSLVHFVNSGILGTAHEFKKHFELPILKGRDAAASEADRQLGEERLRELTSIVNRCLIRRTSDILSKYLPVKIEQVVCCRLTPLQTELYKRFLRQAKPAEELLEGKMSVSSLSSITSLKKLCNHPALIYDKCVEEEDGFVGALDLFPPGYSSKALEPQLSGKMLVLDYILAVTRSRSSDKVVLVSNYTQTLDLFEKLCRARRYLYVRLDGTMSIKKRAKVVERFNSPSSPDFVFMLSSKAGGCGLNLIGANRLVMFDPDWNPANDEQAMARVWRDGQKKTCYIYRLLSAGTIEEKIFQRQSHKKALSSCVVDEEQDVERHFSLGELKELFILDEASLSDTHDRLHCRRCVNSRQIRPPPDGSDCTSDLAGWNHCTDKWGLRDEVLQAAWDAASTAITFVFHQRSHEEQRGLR
# The depositor's hits bear a star; . = not tested or not shown; ! = not confirmed by another sample.
SMILES,E-selectin induc,RAD52 inh,GSIS activator,Ecoli rRNA inh,AF4-AF9 inh,RAD54 branch
O=[N+]([O-])c1ccc(C(O)C(CO)NC(=S)Nc2ccccc2)cc1 (stereo unspecified),.,-6.6,-4.3,-44.1*,3.1,.
Cc1cccc(-c2ccc(C3[C@@H]4CN(C(=O)C5CCCCC5)C[C@H]3N4)cc2)c1 (stereo partly specified),0.2,.,213.4*!,-60.8,.,.
C[C@@H]1CN([C@@H](C)CO)C(=O)Cc2cc(NC(=O)Nc3ccc(F)cc3)ccc2O[C@@H]1CN(C)Cc1ccncc1,127.5*,14.3,-11.9,-6.4,1.2,-4.4
COc1ccc(S(=O)(=O)N(C)C[C@H]2OCc3cn(nn3)CCCC(=O)N([C@H](C)CO)C[C@H]2C)cc1,0.4,.,4.5,3.0,.,.
CCOc1ccc(NC(=O)CN2C(=O)COc3ccc(S(=O)(=O)N4CCCC4)cc32)cc1,10.2,-4.8,-31.4,-22.6*,-0.2,-8.9
COCC(=O)N1C[C@H](C)[C@H](OC)CN(C)C(=O)c2cc(NS(C)(=O)=O)ccc2OC[C@@H]1C,0.8,-0.1,1.9,0.9,-1.9,11.1
CC(C(=O)Nc1ccc2c(c1)OCO2)N1CCN(C)CC1 (stereo unspecified),.,0.9,19.1,7.5,0.3,4.7
CN(C)c1ccc2c(c1)[C@H]1C[C@H](CC(=O)NC3CCCC3)O[C@H](CO)[C@H]1O2,-0.1,-46.6,-1.0,-0.7,3.4,-9.0
Cc1noc(C)c1S(=O)(=O)Nc1ccc2c(c1)CC(=O)N([C@H](C)CO)C[C@@H](C)[C@H](CN(C)C(=O)Nc1cccc3ccccc13)O2,32.1*,3.2,-12.1,-0.5,1.6,8.7
CC(=O)N1CC(=O)N2[C@H](CO)[C@H](c3ccc(-c4ccc(C(=O)N(C)C)cc4)cc3)[C@@H]2C1,0.2,8.2,-3.1,0.2,-5.3,.
CCc1ccc(NC(=O)C(C)OC(=O)c2ccc(N3CCCC3)c([N+](=O)[O-])c2)cc1 (stereo unspecified),26.4*,-3.1,7.9,-3.5,-4.3,.
O=C(COC(=O)c1ccccc1NCCO)NNC(=O)c1cccs1,428.2*,-13.2,5.6,4.7,0.8,-3.5
O=C(C[C@H]1C[C@H]2c3cc(NC(=O)Cc4ccncc4)ccc3O[C@H]2[C@@H](CO)O1)NCc1ccc(-c2ccccc2)cc1,-0.2,-2.0,1.6,-3.5,-0.8,-9.5
S=C(c1ccc(-c2cccc(Cl)c2)o1)N1CCCCC1,0.0,-5.6,-5.4,-28.8*,18.9,.
COCCn1c(-c2ccc3ccccc3c2)nc2c1c(=O)[nH]c(=O)n2CC(C)C,15.7,-13.6,47.9*,4.3,1.4,-2.1
CCNC(=O)c1cc2c(c(-c3cccc(-c4cccc(OC)c4)c3)n1)[C@H](CCO)N([S@@](=O)C(C)(C)C)C2,0.1,-17.5,-7.8,-1.8,11.2,0.6
Cc1cccc(S(=O)(=O)N2CCCCN3[C@@H](CO)[C@H](c4ccc(-c5ccccc5)cc4)[C@@H]3C2)c1,.,68.3*,.,.,-1.5,1.7
N/C(=N/OC(=O)c1ccccc1Cl)c1nonc1N,.,-19.1,2.1,-23.5*,-1.1,.
O=C(Nc1ccc(N2CCOCC2)c(S(=O)(=O)Nc2cc(Cl)ccc2Cl)c1)c1cccnc1,-0.2,-39.9,5.8,-35.0*,-1.7,-7.7
C[C@H]1CN([C@@H](C)CO)C(=O)c2cccc(NS(C)(=O)=O)c2O[C@H]1CN(C)S(=O)(=O)c1cccs1,0.0,-6.1,11.2,0.9,-2.8,3.6
CC(C)Nc1nc(NC(N)=S)nc(NC(C)C)n1,1.0,.,81.9*,.,.,.
Cc1cccn2c(=O)c3cc(C(=O)NCCN4CCOCC4)c(=N)n(CCc4ccccc4)c3nc12,.,.,.,.,.,42.7
CCCn1nc(NC(=O)c2ccco2)c2cc3cc(C)ccc3nc21,0.7,-38.0,13.3,-3.5,-6.7,-10.1
Cc1cc2cc(CNC(=O)Nc3ccc(Cl)c(Cl)c3)ccc2n1C,141.9*,-2.7,.,-12.5,-0.9,2.5
C[C@@H]1CCCCO[C@@H](CN(C)S(=O)(=O)c2cn(C)cn2)[C@@H](C)CN([C@H](C)CO)C(=O)c2cc(NS(=O)(=O)c3ccc(Cl)cc3)ccc2O1,0.0,-20.2,5.3,1.5,-10.3,6.7
C[C@H](CO)N1C[C@H](C)[C@@H](CN(C)CC2CCCCC2)Oc2ccc(NC(=O)Nc3ccc4c(c3)OCO4)cc2CC1=O,-0.2,18.5,6.8,0.8,26.0*,-15.7
COCC(=O)N1CC2(C1)[C@@H](c1ccc(-c3ccc(F)cc3)cc1)[C@@H](CO)N2C(C)=O,-0.2,-25.5,1.7,-0.1,0.6,.
COc1ccc(C(=O)C(/C=N/O)=N/Nc2ccc(F)cc2)cc1,0.6,-16.1,-37.5,-25.9*,0.0,.
CCC(=O)Nc1ccc2c(c1)C(=O)N(C)C[C@@H](OC)[C@@H](C)CN[C@@H](C)CO2,0.6,-8.0,15.3,1.1,-1.2,-1.9
COc1cccc(/C=N/NC(=O)c2c(-c3ccccc3)noc2C)c1OC,.,-12.9,-5.8,-19.9*,1.9,-10.0

# Screening data: PubChem, Broad Institute
